Test results published in ChEMBL document CHEMBL5137066, “Discovery of BLU-945, a Reversible, Potent, and Wild-Type-Sparing Next-Generation EGFR Mutant Inhibitor for Treatment-Resistant Non-Small-Cell Lung Cancer” (J Med Chem, 2022).
Calls of active or inactive are those of the source. The calls are words filed in the database; no cut-off is given here.

Assays:
[1] = Intrinsic clearance in cynomolgus monkey liver microsomes in presence of NADPH; format: ADME, Macaca fascicularis, Microsome
How it was run: (§1)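 Intrinsic clearance measured in isolated liver microsomes of each species with NADPH, expressed in μL/min/mg.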

[2] = Half life in Sprague-Dawley rat at 1 mg/kg, iv; format: ADME, organism-based; conditions: in vivo
How it was run: (§2)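 Sprague–Dawley rats (n = 3), single IV bolus of 1 mg/kg in 10% DMSO, 10% solutol, 80% of a 20% HP-β-CD solution (in water or in saline, depending on compound). Clearance is plasma clearance after the IV bolus.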

[3] = Intrinsic clearance in rat hepatocytes assessed per million cells; format: ADME, cell-based, Hepatocyte
How it was run: (§3)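 Intrinsic clearance measured in isolated hepatocytes of each species, expressed in μL/min/million cells.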

[4] = Intrinsic clearance in dog liver microsomes in presence of NADPH; format: ADME, Canis lupus familiaris, Microsome; how it was run: as §1
[5] = Clearance in Sprague-Dawley rat at 1 mg/kg, iv; format: ADME, organism-based; conditions: in vivo; how it was run: as §2
[6] = Intrinsic clearance in human hepatocytes assessed per million cells; format: ADME, cell-based, Hepatocyte; how it was run: as §3
[7] = Intrinsic clearance in human liver microsomes in presence of NADPH; format: ADME, Microsome; how it was run: as §1
[8] = Oral bioavailability in Sprague-Dawley rat at 5 mg/kg; format: ADME, organism-based; conditions: in vivo
How it was run: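 Sprague–Dawley rats (n = 3) received 1 mg/kg IV and 5 mg/kg PO. IV vehicle was 10% DMSO/10% solutol/80% (20% HP-β-CD). PO vehicle was a suspension in 20% solutol in 0.5% MC in water, or a solution matching the IV vehicle, depending on compound.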

[9] = Half life in cynomolgus monkey at 0.5 mg/kg, iv; format: ADME, organism-based, Macaca fascicularis; conditions: in vivo
How it was run: (§4)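 Cynomolgus monkeys given a single IV bolus of 0.5 mg/kg in 5% DMSO + 5% kolliphor HS 15 + 90% saline. Clearance is plasma clearance after the bolus.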

[10] = Intrinsic clearance in dog hepatocytes assessed per million cells; format: ADME, cell-based, Canis lupus familiaris, Hepatocyte; how it was run: as §3
[11] = Intrinsic clearance in rat liver microsomes in presence of NADPH; format: ADME, Microsome; how it was run: as §1
[12] = Clearance in cynomolgus monkey at 0.5 mg/kg,iv; format: ADME, organism-based, Macaca fascicularis; conditions: in vivo; how it was run: as §4
[13] = Apparent permeability across apical to basolateral side in MDCK-MDR1 cells; format: ADME, cell-based, Canis lupus familiaris; conditions: dog
[14] = Lipophilicity, logD of compound at pH 7.4; format: physicochemical; conditions: buffer
[15] = Half life in beagle dog at 0.5 mg/kg, iv; format: ADME, organism-based, Canis lupus familiaris; conditions: in vivo
How it was run: (§5)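 Beagle dogs, single IV dose of 0.5 mg/kg in 5% DMSO + 5% kolliphor HS 15 + 90% saline. Clearance is plasma clearance.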

[16] = Volume of distribution at steady state in Sprague-Dawley rat at 1 mg/kg, iv; format: ADME, organism-based; conditions: in vivo, read-out: Vdss
[17] = Plasma clearance in Sprague-Dawley rat at 1 mg/kg, iv; format: ADME, organism-based; how it was run: as §2
[18] = Plasma clearance in cynomolgus monkey at 0.5 mg/kg, iv; format: ADME, organism-based, Macaca fascicularis; how it was run: as §4
[19] = Volume of distribution at steady state in cynomolgus monkey at 0.5 mg/kg, iv; format: ADME, organism-based, Macaca fascicularis; conditions: in vivo, read-out: Vdss
[20] = Thermodynamic solubility of the compound at pH 1.5; format: physicochemical; conditions: buffer
[21] = Plasma protein binding in human assessed as unbound fraction by ultracentrifugation method; format: ADME, cell-free
How it was run: (§6)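 Plasma protein binding determined by ultracentrifugation, reported as the unbound fraction.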

[22] = Oral bioavailability in cynomolgus monkey at […], iv; format: ADME, organism-based, Macaca fascicularis; conditions: in vivo, dose 2.5 mg/kg
[23] = Oral bioavailability in Beagle dog at […], iv; format: ADME, organism-based, Canis lupus familiaris; conditions: in vivo, dose 2.5 mg/kg
[24] = Toxicity in BALB/c nude mouse xenografted with human NCI-H1975 cells assessed as effect on body weight at 25 mg/kg , po qd administered via oral gavage for 14 days; format: organism-based; conditions: in vivo, 336 h, time 14 day
How it was run: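 Female BALB/c nude mice, 6–8 weeks old, bearing s.c. right-flank NCI-H1975 xenografts (5 × 10^6 cells in PBS:Matrigel 1:1). Once-daily oral gavage began at mean tumor volume ~155 mm3. Body weight and tumor size recorded every second day.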

[25] = Thermodynamic solubility of the compound at pH 6.5; format: physicochemical; conditions: buffer
[26] = tested on: Ba/F3 EGFR-T790M/C797S/L858R; test: Antitumor activity against mouse Ba/F3 EGFR-T790M/C797S/L858R cells implanted in NOD SCID mouse assessed as reduction in tumor volume at 100 mg/kg, po bid administered via oral gavage for 14 days; format: functional, organism-based; conditions: time 14.0 day
[27] = Volume of distribution at steady state in Beagle dog at 0.5 mg/kg, iv; format: ADME, organism-based, Canis lupus familiaris; conditions: in vivo, read-out: Vdss
[28] = Plasma protein binding in dog assessed as unbound fraction by ultracentrifugation method; format: ADME, cell-free, Canis lupus familiaris; how it was run: as §6
[29] = tested on: Ba/F3 EGFR-Del19/T790M/C797S; test: Antitumor activity against osimertinib-resistant mouse Ba/F3 EGFR-Del19/T790M/C797S cells implanted in NOD SCID mouse assessed as reduction in tumor volume at 100 mg/kg , po bid administered via oral gavage for 14 days; format: functional, organism-based; conditions: time 14.0 day
[30] = Toxicity in BALB/c nude mouse xenografted with human NCI-H1975 cells assessed as effect on body weight at 100 mg/kg , po bid administered via oral gavage for 14 days; format: organism-based; conditions: in vivo, 336 h, time 14 day
How it was run: (§7)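 Female BALB/c nude mice, 6–8 weeks old, inoculated s.c. in right flank with 5 × 10^6 NCI-H1975 cells in PBS:Matrigel 1:1. Randomized and dosed by oral gavage BID once mean tumor volume reached ~155 mm3. Tumor size and body weight measured every second day. Volume = 0.5ab2 (a, b long and short diameters). Plasma taken 2, 6, 12 h after the last dose for LC-MS/MS.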

NCI-H1975 [31] = test: Antitumor activity against human NCI-H1975 cells xenografted in BALB/c mouse assessed as reduction in tumor volume at 100 mg/kg , po bid administered via oral gavage for 14 days; format: functional, organism-based; conditions: time 14.0 day; how it was run: as §7
[32] = Plasma protein binding in cynomolgus monkey assessed as unbound fraction by ultracentrifugation method; format: ADME, cell-free, Macaca fascicularis; how it was run: as §6
[33] = Plasma protein binding in rat assessed as unbound fraction by ultracentrifugation method; format: ADME, cell-free; how it was run: as §6
NCI-H1975 [34] = test: Antitumor activity against human NCI-H1975 cells xenografted in BALB/c mouse assessed as reduction in tumor volume at 30 mg/kg, po bid administered via oral gavage for 14 days; format: functional, organism-based; conditions: time 14.0 day; how it was run: as §7
[35] = Plasma clearance in beagle dog at 0.5 mg/kg, iv; format: ADME, organism-based, Canis lupus familiaris; how it was run: as §5
[36] = Oral bioavailability in Sprague-Dawley rat at […]; format: ADME, organism-based; conditions: in vivo, dose 2.5 mg/kg
NSCLC = format: functional, organism-based; conditions: Homo sapiens, dose 75-100 mg/kg, route po, time 56.0 day
[37] = Toxicity in BALB/c nude mouse xenografted with human NCI-H1975 cells assessed as effect on body weight at 30 mg/kg, po bid administered via oral gavage for 14 days; format: organism-based; conditions: in vivo, 336 h, time 14 day; how it was run: as §7

CC(C)c1ccc(N2C[C@H](CS(C)(=O)=O)[C@H]2C)c2cnc(Nc3ccnc(N4CC[C@@H](O)[C@@](C)(F)C4)n3)cc12
CLH [1]: 55 µL/min/mg | half-life [2]: 78 min | CLH [3]: 33 µL/min | CLH [4]: 20 µL/min/mg | clearance [5]: 25 mL/min/kg | CLH [6]: 41 µL/min | CLH [7]: 7.2 µL/min/mg | F [8]: 50% | half-life [9]: 174 min | CLH [10]: 21 µL/min | CLH [11]: 43 µL/min/mg | clearance [12]: 31.8 mL/min/kg | Papp [13]: 9 10^-6 cm/s

CO[C@@H]1CCN(c2nccc(Nc3cc4c(C(C)C)ccc(N5C[C@H](CS(C)(=O)=O)[C@H]5C)c4cn3)n2)C[C@@H]1F [TIGOZERTINIB]
logD [14]: 3.8 | half-life [15]: 294 min | Vd [16]: 2.3 L/kg | clearance [17]: 32.4 mL/min/kg | CLH [1]: 109 µL/min/mg | half-life [2]: 78 min | clearance [18]: 4.9 mL/min/kg | Vd [19]: 1.6 L/kg | Therm_solubility [20]: 11 mg/mL | Fu [21]: 1.1% | F [22]: 33% | F [23]: 49% | Activity [24]: Non-Toxic | Therm_solubility [25]: 0.01 mg/mL | Activity [26]: Active | CLH [6]: 23 µL/min | Vd [27]: 3.9 L/kg | CLH [7]: 89 µL/min/mg | Fu [28]: 1.4% | Activity [29]: Active | Activity [30]: Non-Toxic | Activity (NCI-H1975 [31]): Active | Fu [32]: 3.5% | Fu [33]: 0.9% | Activity (NCI-H1975 [34]): Active | half-life [9]: 210 min | clearance [12]: 4.9 mL/min/kg | clearance [35]: 13.7 mL/min/kg | F [36]: 48% | Activity (NSCLC): Active | Activity [37]: Non-Toxic | Papp [13]: 8 10^-6 cm/s
